# A selection: hits, their analogues and other compounds. The true share with any hit is near 2.4%.
# SENP1 FRET inh – blocks the human SENP1 SUMO protease catalytic domain | Q9P0U3 | recombinant SENP1 catalytic domain, CyPet-SUMO1-YPet FRET cleavage | inhibition, % at 10 µM | 0.21% of 360,000 active;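 active = inhibition at least 30% at 10 µM, raw YFP signal under a set limit, fluorescence ratio 0.5 to 1.5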
# Target sequence (Q9P0U3 419-644 limits assumed): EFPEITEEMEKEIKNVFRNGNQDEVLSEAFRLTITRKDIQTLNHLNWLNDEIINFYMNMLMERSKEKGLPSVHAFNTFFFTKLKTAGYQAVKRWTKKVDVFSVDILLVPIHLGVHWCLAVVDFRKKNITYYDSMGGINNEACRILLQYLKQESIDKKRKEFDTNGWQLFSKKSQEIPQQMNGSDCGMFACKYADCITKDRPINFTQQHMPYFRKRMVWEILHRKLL
#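 system = hSENP1 catalytic domain, recombinant | reagent = SFCypet-SUMO1-SFYpet substrate at 25 nM | doses = one dose per compound, 10 µM, 0.5% DMSO | incubation = enzyme reaction for 50 min at room temperature, dark | measured by = FRET, CFP and YFP emission | controls = no-enzyme low, enzyme-DMSO high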
# NRP1-CendR mod – alters CendR peptide binding to human NRP-1; O14786; FAM-RPARPAR peptide binding to NRP-1, fluorescence polarization; inhibition, % at 25 µM; 0.85% of 360,000 active;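 active = inhibition or corrected inhibition above about 18%, plus a signal ratio from 0.5 to 1.5, limit read from the data, passing the limit was not always enough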
# MT1-MMP act inh – MT1-MMP (human) activation inhibition | P50281 | HT1080 RFP-PRO-GFP cells, GFP/RFP ratio fluorescence, overnight; percent of plate control window, DMSO zero | GFP/RFP ratio change, % at 20 µM | 0.061% of 360,000 active;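 active = GFP/RFP ratio change of at least 30% with cell ATP level not reduced by more than half and red fluorescence within 50% of control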
#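 Assay system: HT1080 RFP-PRO-GFP cells | Dosing: 20 µM single dose, 1% DMSO | Incubation: Cells overnight before dosing, compound overnight, 37 °C, 5% CO2 | Evaluation: GFP/RFP fluorescence ratio | Control set: DMSO-only wells and HT1080 RFP-L50D-GFP cell wells as references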
# DAGLB inhibitor – blocks human DAGLB lipase activity. Q8NCG7. HEK293T DAGLB membrane lysate, EnzChek fluorogenic substrate. inhibition, % at 5.17 µM. 0.059% of 340,000 active. AID 504411; in the data active = inhibition above about 34%
# Myeloid diff MLP – promotes myeloid progenitor differentiation. ER-HoxA9 myeloid progenitors, lysozyme-GFP differentiation, flow cytometry. calls only at 10 µM. 1% of 360,000 active. AID 624256;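 active = normalized GFP-positive differentiation at or above the plate's own cutoff, the solvent-only control mean plus 3 SD; inconclusive = no clear call, values can overlap the other calls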;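 also: cells exposed to compound for four days before flow analysis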
# beta cell repl – induces beta-cell replication in MIN6 cells | proliferation, % at 10 µM | AID 2380 | 0.29% of 330,000 active | MIN6 cells proliferation, ATPlite luminescence, 48 h; cells starved in 0.2% serum; 100% = growth in 10% serum;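 active = compounds whose signal lies at least 3.5 SD above the mean of all wells on their plate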
# Myeloid diff CP1 – myeloid differentiation induction. shares compounds with Myeloid diff MLP. ER-HoxA9 myeloid progenitors, GFP/Mac1 double-positive flow. calls only. 2% of 2,300 active. AID 651706;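 active = share of green or green-and-red cells above 9 and 9% in run 1 or 4 and 3% in run 2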
# GFP autofluor – counter-screen for myeloid differentiation promoters: compound fluorescence. shares compounds with Myeloid diff MLP. ER-HoxA9 myeloid progenitors, no estrogen, GFP autofluorescence flow cytometry; vehicle wells 0%, positive control 100%. fluorescence response, % (concentration not given with the values). 7.4% of 2,300 active. AID 651707;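 active = over 5% cells positive for green fluorescent reporter, or over 2% positive for both it and APC stain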
# Calls only; . = inactive; ? = inconclusive; / = not tested or not shown; + = active, no number.
SMILES,SENP1 FRET inh,NRP1-CendR mod,MT1-MMP act inh,DAGLB inhibitor,Myeloid diff MLP,beta cell repl,Myeloid diff CP1,GFP autofluor
O=c1[nH][nH]cc1C=Nc1cc(Cl)ccc1O,.,.,.,.,.,.,.,.
COc1ccc(Nc2c3c(nc4ccccc24)CCC3)c(OC)c1,.,.,.,.,.,.,/,/
Cc1ccc(NC(=O)C(C)N2C(=O)C3CC=C(Cl)CC3C2=O)cc1 (stereo unspecified),.,.,.,.,.,.,/,/
COCc1cc(C)nc2sc(C(=O)N3CCCCC3)c(N)c12,.,.,.,.,.,.,.,.
Cc1c(C(=O)/C=C/N(C)C)nnn1-c1ccc(Cl)c(Cl)c1,.,.,.,.,.,.,/,/
CCCCN1C[C@H](Cc2ccccc2)[C@@H](CC(=O)Nc2ccccc2)C1=O,.,.,.,.,.,.,.,.
COc1cccc(-n2c(SCC(=O)Nc3cc(C)on3)nc3ccccc3c2=O)c1,.,.,.,.,.,.,/,/
CCc1ccc(CN2CCC(n3nccc3NC(=O)c3cccc(F)c3)CC2)cc1,.,.,.,.,+,.,.,.
O=S(=O)(c1ccc2c(c1)OCCO2)N1CCC(c2nc3ccc(Cl)cc3[nH]2)CC1,.,.,.,.,.,.,.,.
COc1ccc(N=C(C)C2C(=O)c3ccccc3C2=O)cc1,.,.,.,/,.,/,/,/
COc1ccc(-c2cc(-c3cc(OC)ccc3O)[nH]n2)cc1,.,.,.,.,.,.,.,.
COCC(C)N1CCC(n2nccc2NC(=O)CCOc2ccccc2)CC1 (stereo unspecified),.,.,.,.,.,.,/,/
FC(F)Sc1ccc(NC(=S)NC2CCCC2)cc1,.,.,.,.,.,.,/,/
CN(C(=O)COC(=O)c1ccc[nH]c1=O)C1CCCCC1,.,.,.,.,.,.,.,.
O=C(/C=C/NCc1cccnc1)c1ccc(Br)cc1,.,.,.,.,.,.,/,/
CC(=O)Nc1ccc(-c2ccnc3c2CC(C(=O)Nc2cccc(C(F)(F)F)c2)O3)cc1 (stereo unspecified),.,.,.,/,+,/,.,.
CCOc1cc(C=C2C(=O)c3ccccc3C2=O)ccc1OCC(=O)Nc1ccc(C)cc1,.,.,.,.,+,.,.,.
COc1ccc(NC(=O)C2CCCN(S(=O)(=O)c3cccs3)C2)cc1OC (stereo unspecified),.,.,.,.,+,.,.,.
CNC(=S)NC1CC2CCCC(C1)N2Cc1ccco1 (stereo unspecified),.,.,/,.,.,.,/,/
O=[N+]([O-])c1ccc(CSc2ccc(S(=O)(=O)N3CCOCC3)cn2)cc1,.,.,.,.,.,.,/,/
Cc1cc(NS(=O)(=O)c2c(C)[nH]c(=O)[nH]c2=O)ccc1Br,.,.,.,.,.,.,/,/
COc1ccc(Cl)cc1NC(=O)CSC1=NN2CCCC(=O)N=C2S1,.,.,.,.,.,.,/,/
COc1ccc(CN2CCN(C(C)C)C(CCO)C2)cc1Cn1cncn1 (stereo unspecified),.,.,.,.,.,.,/,/
COc1cccc(C(O)c2nc(-c3ccccc3C)cs2)c1 (stereo unspecified),.,.,.,/,+,/,.,.
COc1ccc(C(C)(O)c2nc(-c3ccc(F)cc3OC)cs2)cc1 (stereo unspecified),.,.,.,/,.,/,.,.
SMILES,SENP1 FRET inh,NRP1-CendR mod,MT1-MMP act inh,DAGLB inhibitor,Myeloid diff MLP,beta cell repl,Myeloid diff CP1,GFP autofluor
CC1(C)CC(NCc2ccccc2)=CC(=S)N1,.,.,.,/,.,/,/,/
Cc1ccc(S(=O)(=O)N(C)Cc2cc3ccccc3[nH]c2=O)cc1,.,.,.,.,.,.,.,.
C=CCNC(=S)N1N=C(c2ccco2)CC1c1ccco1 (stereo unspecified),.,.,.,.,.,/,.,.
Brc1ccc(-c2noc(COc3ccc4c(c3)CCC4)n2)o1,.,.,.,.,.,.,/,/
COc1ccc2oc(=O)cc(CN3CCN(Cc4ccc(OC)c(OC)c4OC)CC3)c2c1,.,.,.,.,.,.,/,/
Cc1cc(C)[n+](C)n1CC(O)Cn1c2ccccc2c2ccccc21 (stereo unspecified),.,.,.,.,.,.,/,/
COc1cccc(NC(=O)CSc2nnc(-c3ccco3)c(-c3ccco3)n2)c1,.,.,.,.,+,.,.,.
NNC(=O)c1ccc(COc2ccc3c(c2)CCC3)o1,.,.,.,.,.,.,/,/
O=C(COC(=O)c1ccc2ncsc2c1)NCc1ccccc1Cl,.,.,.,.,.,.,/,/
COc1cc(OC)c(OC)cc1/C=N/NC(=O)c1cc(-c2cccn2C)n[nH]1,.,.,.,.,.,.,/,/
O=c1[nH][nH]cc1C=Nc1ccccc1O,.,.,.,.,+,.,+,.
O=C(NC(c1ccc(-c2ccccc2)cc1)c1cnccn1)C1CCN(CCCOc2ccccc2)CC1 (stereo unspecified),.,.,.,/,.,/,/,/
O=C(CN1C(=O)C2CC=CCC2C1=O)NCC(=O)Nc1ccc(F)c(F)c1 (stereo unspecified),.,.,.,.,/,.,/,/
Cc1nnc2sc(-c3ccc(NC(=O)CSc4ccc(Cl)cc4)cc3)nn12,.,.,.,.,.,.,/,/
O=C(Nn1cnc2ccccc2c1=O)c1c(F)cccc1F,.,.,.,.,.,.,/,/
O=C(COC(=O)CCS(=O)(=O)c1ccc(Cl)cc1)NCCc1ccc(Cl)cc1Cl,.,.,.,.,.,.,/,/
COC(=O)C1C(=O)c2c([nH]c(C(=O)OCC3CCCO3)c2C)CC1C (stereo unspecified),.,.,.,.,.,.,.,.
Cc1ccc(S(=O)(=O)N(Cc2cc3cccc(C)c3[nH]c2=O)c2ccccc2)cc1,.,.,.,.,+,.,.,.
CC1CCCN(C(=S)Nc2ccc3nc4n(c(=O)c3c2)CCCCC4)C1 (stereo unspecified),.,.,.,.,.,.,/,/
COc1ccc(CCNC(=O)CC(Cc2ccccc2)C(=O)O)cc1OC (stereo unspecified),.,.,.,.,.,.,/,/
Nc1ccc2nn(-c3ccccc3)nc2c1,.,.,.,.,.,.,.,.
